According to ChEMBL document CHEMBL1140564, “Macrocyclic ureas as potent and selective Chk1 inhibitors: an improved synthesis, kinome profiling, structure-activity relationships, and preliminary pharmacokinetics” (Bioorg Med Chem Lett, 2007):
Calls of active or inactive are those of the source. No cut-off for these calls is given here.

What was measured:
NCI-H1299 = test: Inhibition of doxorubicin-induced cell cycle arrest in H1299 cells at G2/M phase by FACS assay; type: functional, cell-based; conditions: Homo sapiens
Outline: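 H1299 cells treated with 500 nM doxorubicin to induce G2/M arrest, with or without inhibitor at various concentrations, up to 10 μM. Cells stained with propidium iodide and DNA content analysed by FACS. EC50 for abrogation of the Dox-induced G2/M checkpoint.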

HeLa = test: Cytotoxicity against HeLa cells by MTS assay; type: functional, cell-based; conditions: Homo sapiens
[1] = Cell cycle arrest in H1299 cells by accumulation at G2/M phase by FACS assay; type: functional, cell-based; conditions: Homo sapiens, NCI-H1299
[2] = biological target: T1, Serine/threonine-protein kinase Chk1 (Homo sapiens, UniProt O14757); test: Inhibition of Chk1
T1 sequence (O14757 whole entry): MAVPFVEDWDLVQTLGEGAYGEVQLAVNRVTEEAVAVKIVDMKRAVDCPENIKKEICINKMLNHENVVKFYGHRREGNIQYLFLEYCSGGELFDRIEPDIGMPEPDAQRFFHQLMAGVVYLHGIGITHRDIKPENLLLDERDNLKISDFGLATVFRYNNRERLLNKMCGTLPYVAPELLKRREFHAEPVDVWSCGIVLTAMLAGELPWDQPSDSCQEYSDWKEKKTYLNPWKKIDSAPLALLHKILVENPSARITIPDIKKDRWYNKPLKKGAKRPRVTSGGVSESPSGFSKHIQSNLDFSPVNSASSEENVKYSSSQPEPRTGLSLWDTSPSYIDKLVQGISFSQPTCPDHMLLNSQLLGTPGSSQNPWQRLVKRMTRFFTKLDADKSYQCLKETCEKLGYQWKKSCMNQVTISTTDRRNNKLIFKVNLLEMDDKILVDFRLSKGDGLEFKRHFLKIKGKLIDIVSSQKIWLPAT

[3] = AUC in mouse plasma at 10 mg/kg; type: ADME, organism-based; set-up: dose 10 mg/kg
Outline: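 CD-1 mice received a single intraperitoneal dose of 10 mg/kg. Plasma drug levels were followed over time, and exposure was expressed as AUC in µmol h/L.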

| SMILES | Activity (NCI-H1299) | EC50 (HeLa) | Activity [1] | IC50 [2] | EC50 (NCI-H1299) | EC50 [1] | AUC [3] |
| --- | --- | --- | --- | --- | --- | --- | --- |
| N#Cc1ncc2nc1OCCCCOc1cc(O)c(Cl)cc1NC(=O)N2 | inactive | > 59.3 µM | inactive | 0.0003 µM | – | – | – |
| CCNc1cc2c(cc1Cl)NC(=O)Nc1cnc(C#N)c(n1)OCCCCO2 | inactive | > 59.3 µM | inactive | 0.003 µM | – | – | – |
| N#Cc1ncc2nc1OCCCCOc1cc(OCCCN3CCOCC3)c(Cl)cc1NC(=O)N2 | – | 5 µM | – | 0.001 µM | > 10 µM | > 10 µM | – |
| CCN(CC)c1cc2c(cc1Cl)NC(=O)Nc1cnc(C#N)c(n1)OCCCCO2 | – | > 59.3 µM | – | 0.023 µM | > 10 µM | > 10 µM | – |
| N#Cc1ncc2nc1OC/C=C\COc1cc(N3CCOC3=O)c(Cl)cc1NC(=O)N2 | inactive | > 59.3 µM | inactive | 0.01 µM | – | – | – |
| N#Cc1ncc2nc1OC/C=C\COc1cc(NC(=O)OCCN3CCOCC3)c(Cl)cc1NC(=O)N2 | – | > 59.3 µM | – | 0.003 µM | > 10 µM | > 10 µM | – |
| N#Cc1ncc2nc1OC/C=C\COc1cc(NC(=O)c3ccnc(Cl)c3)c(Cl)cc1NC(=O)N2 | – | 5.4 µM | – | 0.006 µM | > 10 µM | > 10 µM | – |
| N#Cc1ncc2nc1OCCCCCOc1ccc(Cl)cc1NC(=O)N2 | – | – | – | – | – | – | 1.5 µM·h |
| COCCCOc1cc2c(cc1Cl)NC(=O)Nc1cnc(C#N)c(n1)OCCCCO2 | inactive | 13.9 µM | inactive | 0.003 µM | – | – | – |
| N#Cc1ncc2nc1OCCCCOc1cc(NC(=O)c3ccnc(Cl)c3)c(Cl)cc1NC(=O)N2 | inactive | > 59.3 µM | inactive | 0.004 µM | – | – | – |
| N#Cc1ncc2nc1OC/C=C\COc1cc(OCCN3CCOCC3)c(Cl)cc1NC(=O)N2 | – | 14.1 µM | – | 0.001 µM | > 10 µM | > 10 µM | – |
| N#Cc1ncc2nc1OCCCCOc1ccc(Cl)cc1NC(=O)N2 | – | 57.6 µM | – | – | 1.3 µM | > 10 µM | 3.8 µM·h |
| N#Cc1ncc2nc1OC/C=C\COc1cc(N(CCO)CCO)c(Cl)cc1NC(=O)N2 | inactive | 34.1 µM | inactive | 0.001 µM | – | – | – |
| N#Cc1ncc2nc1OC/C=C\COc1cc(OC(=O)N3CCC(N4CCCCC4)CC3)c(Cl)cc1NC(=O)N2 | – | 1.2 µM | – | 0.001 µM | > 10 µM | > 10 µM | – |
| N#Cc1ncc2nc1OC/C=C\COc1cc(O)c(Cl)cc1NC(=O)N2 | – | 45.7 µM | – | 0.0003 µM | 0.7 µM | > 10 µM | – |
| N#Cc1ncc2nc1OC/C=C\COc1cc(NC(=O)c3ccncc3)c(Cl)cc1NC(=O)N2 | – | > 59.3 µM | – | 0.006 µM | > 10 µM | > 10 µM | – |
| N#Cc1ncc2nc1OC/C=C\COc1cc(OCCCN3CCOCC3)c(Cl)cc1NC(=O)N2 | – | 1.9 µM | – | 0.0003 µM | > 10 µM | > 10 µM | – |
| N#Cc1ncc2nc1OC/C=C\COc1cc(N)c(Cl)cc1NC(=O)N2 | – | > 59.3 µM | – | 0.0003 µM | < 0.03 µM | > 10 µM | – |
